# Screening results as filed in PubChem.
# Shown are actives, neighbours in structure and some others; about 5.7% of the full set was active somewhere.
# SKKanGAS inh: SKKanGAS growth inhibition | S. pyogenes SKKanGAS, kanamycin growth, BacTiter-Glo, 6 h | inhibition, % at 7.5 µM | 1.3% of 300,000 active | AID 1662;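 active = mean replicate score, as percent of positive control median, at least 50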;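 also: strain carries kanamycin resistance gene driven by streptokinase promoter and grows in 40 µg/ml kanamycin; loss of luminescence reflects streptokinase promoter inhibition or plain growth inhibition; 0% = median of DMSO wells and 100% = positive control at its reference dose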
# Calb FLC: affects C. albicans growth with fluconazole. AID 1979. 0.57% of 300,000 active. growth inhibition, % (concentration not given with the values). C. albicans CaCi-2 (fluconazole-resistant clinical isolate) + fluconazole, Alamar Blue growth, 48 h;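 active = growth inhibition above about 58% in most replicates, limit read from the data, passing the limit was not always enough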;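 also: all wells also contain fluconazole at 8 µg/ml as a sub-toxic cotreatment; 0% = median of DMSO wells and 100% = median of geldanamycin control wells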
# T cruzi repl: blocks replication of Trypanosoma cruzi. inhibition, % (concentration not given with the values). T. cruzi beta-gal in NIH3T3, luminescence, 90 h. 1.4% of 300,000 active;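 active = mean inhibition across valid replicates above about 55%, limit read from the data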;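 also: signal also drops with host cell toxicity which is not excluded here; 0% = plate median of DMSO wells and 100% = zero luminescence signal; higher percent means less beta-gal luminescence so fewer parasites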
#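 assay system = mouse NIH/3T3 fibroblasts infected with β-gal-expressing T. cruzi Tulahuen C4 | input = 5,000 NIH/3T3 host cells per well | buffer or medium = DMEM plus 2% FBS | timing = 3 h host attachment, then at least 90 h co-culture | measured by = GalScreen luminescence, 60 min | evaluation = luminescence reflecting intracellular parasite burden, expressed as percent inhibition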
# CSC inhib: blocks cancer stem cells; 1.1% of 300,000 active; cancer stem cell-like cells viability, luminescence; inhibition, % at 7.5 µM; in the data active = inhibition above about 75%; tested in HMLE shEcad cells
# Beta cell apopt: blocks beta cell apoptosis; AID 435005; INS-1E cytokine-induced death, ATP luminescence, 48 h; percent of positive-control rescue, neutral wells zero; 0.8% of 300,000 active; protection from apoptosis, % (concentration not given with the values);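 active = Every replicate reaches about 75%, or at least half do and their mean reaches it too, limit read from the data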;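 also: 0% = cytokine-treated negative control wells and 100% = positive control rescue; higher means more ATP so stronger rescue from cytokine killing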
# Mdm2-MdmX inh: disrupts the human Mdm2-MdmX interaction | O15151+Q00987 | SaOS-2 split-luciferase Mdm2/MdmX complementation, luminescence | inhibition, % at 8 µM | 3% of 330,000 active;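 active = inhibition of at least 50% at 8 µM in the primary screen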
# Target sequence (O15151 whole entry, looked up): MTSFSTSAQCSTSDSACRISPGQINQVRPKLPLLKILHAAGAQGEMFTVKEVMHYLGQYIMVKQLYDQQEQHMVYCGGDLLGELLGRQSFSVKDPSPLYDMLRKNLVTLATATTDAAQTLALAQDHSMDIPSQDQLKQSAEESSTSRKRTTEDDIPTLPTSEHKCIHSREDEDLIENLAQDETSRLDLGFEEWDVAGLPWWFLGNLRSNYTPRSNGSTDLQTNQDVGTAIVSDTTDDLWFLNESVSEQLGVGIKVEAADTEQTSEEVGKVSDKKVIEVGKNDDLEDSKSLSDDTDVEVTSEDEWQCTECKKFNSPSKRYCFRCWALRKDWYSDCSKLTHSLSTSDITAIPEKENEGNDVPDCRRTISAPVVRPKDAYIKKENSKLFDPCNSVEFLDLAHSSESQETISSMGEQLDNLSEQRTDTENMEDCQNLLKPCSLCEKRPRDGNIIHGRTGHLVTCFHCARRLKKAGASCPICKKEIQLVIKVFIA
# Target sequence (Q00987 whole entry, looked up): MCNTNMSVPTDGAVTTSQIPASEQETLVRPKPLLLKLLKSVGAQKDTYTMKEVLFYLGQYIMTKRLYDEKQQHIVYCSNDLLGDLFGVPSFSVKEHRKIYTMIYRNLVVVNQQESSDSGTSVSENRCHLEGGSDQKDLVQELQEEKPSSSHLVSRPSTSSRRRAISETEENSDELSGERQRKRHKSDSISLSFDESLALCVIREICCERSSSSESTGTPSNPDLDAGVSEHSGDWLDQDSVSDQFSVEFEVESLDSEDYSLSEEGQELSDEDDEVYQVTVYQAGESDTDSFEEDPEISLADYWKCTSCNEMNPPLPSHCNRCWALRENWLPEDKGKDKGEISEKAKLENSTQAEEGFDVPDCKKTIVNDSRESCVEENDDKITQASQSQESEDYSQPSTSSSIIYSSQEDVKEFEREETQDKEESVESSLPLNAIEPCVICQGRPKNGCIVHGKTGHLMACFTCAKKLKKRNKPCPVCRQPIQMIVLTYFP
# Mdm2-MdmX conf: confirmation of human Mdm2/MdmX interaction inhibitors; shares compounds with Mdm2-MdmX inh; Mdm2-MdmX binding, luminescent assay; inhibition, % at 8 µM; 55% of 10,000 active; in the data active = inhibition above about 40%
# Full FLuc ctr: counter-screen for Mdm2/MdmX inhibitors: full-length luciferase; shares compounds with Mdm2-MdmX inh; inhibition, % at 8 µM; 77% of 6,200 active; SaOS-2 full-length luciferase counterscreen, luminescence;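 active = mean inhibition at 8 µM reaching about 37%, which flags the compound as non-specific, limit read from the data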;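 also: p53-null SaOS-2 cells with luciferase driven by a doxycycline-inducible promoter; compound on cells about two nights before reading with doxycycline added after day one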
# Starred values were filed as active, the others as inactive; / = not tested or not shown.
SMILES,SKKanGAS inh,Calb FLC,T cruzi repl,CSC inhib,Beta cell apopt,Mdm2-MdmX inh,Mdm2-MdmX conf,others
Cc1ccccc1NC(=S)N/N=C1\CC(C)(C)Oc2ccc(O)cc21,14.2,32.6,-17.9,-10.7,11.6,51.0*,5.8,
O=C1[C@H]2[C@@H](c3ccc(F)cc3)N3C(=O)N(c4ccc(Br)cc4)C(=O)[C@@]3(Cc3ccc(Cl)cc3)[C@H]2C(=O)N1C1CCCCC1,6.5,19.1,-1.7,1.3,9.6,85.2*,93.5*,Full FLuc ctr=27.8
Cn1c(=O)oc2cc(S(=O)(=O)N3CCc4ccccc43)ccc21,-4.0,-19.0,-2.9,11.1,-1.3,11.7,/,
CC(=O)NC1=NN(C(C)=O)C(C)(c2ccc3ccccc3c2)S1 (stereo not drawn),-0.8,-23.1,11.2,-8.7,-3.8,20.8,/,
COCCn1c(SCC(=O)Nc2cccc(NC(C)=O)c2)nc2c([nH]c3ccccc32)c1=O,-0.6,/,-9.5,17.1,-1.3,18.6,/,
COc1cc(Cl)cc2c1Sc1ccccc1/C2=C/CCN(C)C,7.7,/,26.4,63.0,/,68.6*,13.1,
Cn1c(-c2ccccn2)[n+](C)c2ccccc21,5.8,0.9,-9.5,-4.6,-7.6,-36.1,/,
CCOC(=O)c1c(C)nc2sc(C(=O)Nc3ccccc3)c(N)c2c1-c1ccc(OC)cc1,20.6,-4.4,26.6,-9.3,35.5,59.5*,35.5,
CCOC(=O)c1ccc(S(=O)(=O)NCCNCc2ccccc2)cc1,/,/,/,5.5,-1.1,-12.5,/,
O=C(Cn1c(=O)cnc2ccccc21)NNC(=O)c1ccccc1Cl,/,/,/,-6.0,-7.1,25.2,/,
COc1ccc(N2CCN(S(=O)(=O)c3ccc(OC)c(C(=O)N4CCCC4)c3)CC2)cc1,0.1,-10.6,5.6,0.7,13.0,18.4,/,
O=C(C(=O)N1CCN(c2ccccc2)CC1)c1cn(CC(=O)N2CCCCCC2)c2ccccc12,8.3,4.3,34.7,-5.8,0.3,24.8,/,
CN1Cc2sc(NC(=S)NC(=O)c3ccccc3)c(C#N)c2CC1(C)C,7.0,-8.5,19.5,8.9,5.7,58.2*,62.0*,Full FLuc ctr=61.0*
CN(C)C=NC(=O)c1[nH]c2ccc(Cl)cc2c1-c1ccccc1,4.6,-8.7,-3.5,66.4,-18.7,79.8*,34.7,
CC(C)(C)OC(=O)NCCCC[C@H](NC(=O)c1nc[nH]c1C(=O)N[C@@H](CCCCNC(=O)OC(C)(C)C)C(=O)OC(C)(C)C)C(=O)OC(C)(C)C,17.1,18.3,42.8,6.6,24.8,21.1,/,
CCOC(=O)CCCCCC(=O)Nc1ccc2c(c1)C(=O)N([C@H](C)CO)C[C@@H](C)[C@H](CN(C)Cc1ccc3c(c1)OCO3)O2,/,/,/,-17.3,-9.1,15.5,/,
COC(=O)C1=C(C)N(Cc2ccccc2)C(=NCc2cc(OC)c(OC)c(OC)c2)N[C@H]1c1ccccc1,2.1,-20.9,17.5,2.0,-3.3,30.5,/,
Oc1cccc2ccc(Nc3ccccn3)nc12,39.3,103.0*,62.3*,103.6*,105.9*,71.9*,100.2*,Full FLuc ctr=52.0*
Cc1ccc(N(CCC#N)C(=O)CCl)cc1C,2.2,-11.4,58.9*,-0.1,-15.5,100.3*,100.2*,Full FLuc ctr=57.0*
COc1ccc2cc(CN(CC3CCCO3)C(=O)Nc3ccccc3OC)c(=O)[nH]c2c1 (stereo not drawn),25.0,12.1,10.5,46.5,11.1,58.6*,53.2*,Full FLuc ctr=63.3*
Cn1c(SCC(=O)NCC2CCCO2)nc2c(c1=O)SCC2 (stereo not drawn),6.4,-0.5,-4.9,/,-2.1,22.1,/,
Cc1ccc(Cn2c(=N)n(CC(=O)c3ccc([N+](=O)[O-])cc3)c3ccccc32)cc1,0.1,-11.7,20.4,2.0,15.5,98.3*,17.5,
CC(C)Cn1cnc2c(c(-c3ccccc3)c(-c3ccccc3)n2Cc2ccco2)c1=N,-1.1,16.6,59.7*,57.6,55.9,91.2*,-1.9,
Cc1cc(N2CCN(C)CC2)ccc1NC(=O)c1c2c(nc3ccccc13)CCN(Cc1ccccc1)C2,-25.7,1.3,58.0*,-13.7,98.8*,100.3*,99.5*,Full FLuc ctr=52.0*
CCN1/C(=C/c2ccc3ccccc3[n+]2CC)C=Cc2ccccc21,52.1*,105.1*,46.5,44.4,107.7*,88.8*,81.5*,Full FLuc ctr=21.1
COc1ccccc1NS(=O)(=O)c1cc(-c2cnc(C3CC3)o2)ccc1C,-4.8,-4.0,-96.4,-6.8,6.5,52.9*,45.7*,Full FLuc ctr=55.8*
CC(=O)c1ccc(S(=O)(=O)Nc2ccc(C(=O)NCCCn3ccnc3)cc2)cc1,/,/,/,-34.2,-5.0,11.2,/,
NC(c1ccccc1)c1ccncc1 (stereo not drawn),-3.7,0.3,-7.4,-2.7,/,14.1,/,
